Test results taken from ChEMBL document CHEMBL1136157, “Synthesis of 3a,4-dihydro-3H-[1]benzopyrano[4,3-c]isoxazoles, displaying combined 5-HT uptake inhibiting and alpha(2)-adrenoceptor antagonistic activities: a novel series of potential antidepressants” (Bioorg Med Chem Lett, 2003).

Assays:
[1] = target: T1, Alpha-2B adrenergic receptor (Homo sapiens, UniProt P18089); test: In vitro binding affinity towards human alpha-2B adrenergic receptor using [3H]rauwolscine
T1 sequence (P18089 whole entry): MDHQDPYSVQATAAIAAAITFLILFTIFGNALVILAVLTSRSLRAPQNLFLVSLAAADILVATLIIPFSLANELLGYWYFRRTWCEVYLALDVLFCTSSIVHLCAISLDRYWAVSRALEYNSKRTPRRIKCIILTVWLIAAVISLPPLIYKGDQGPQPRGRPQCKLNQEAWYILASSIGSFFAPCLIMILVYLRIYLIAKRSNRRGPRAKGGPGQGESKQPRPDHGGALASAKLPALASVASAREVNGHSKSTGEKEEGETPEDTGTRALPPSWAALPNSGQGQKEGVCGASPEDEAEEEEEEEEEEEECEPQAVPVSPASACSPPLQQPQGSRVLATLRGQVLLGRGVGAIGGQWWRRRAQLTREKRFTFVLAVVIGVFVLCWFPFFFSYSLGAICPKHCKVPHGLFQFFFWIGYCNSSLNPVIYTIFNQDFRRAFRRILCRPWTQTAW

[2] = target: T2, Alpha-2C adrenergic receptor (Homo sapiens, UniProt P18825); test: In vitro binding affinity towards human adrenergic alpha-2C adrenergic receptor using [3H]rauwolscine
T2 sequence (P18825 whole entry): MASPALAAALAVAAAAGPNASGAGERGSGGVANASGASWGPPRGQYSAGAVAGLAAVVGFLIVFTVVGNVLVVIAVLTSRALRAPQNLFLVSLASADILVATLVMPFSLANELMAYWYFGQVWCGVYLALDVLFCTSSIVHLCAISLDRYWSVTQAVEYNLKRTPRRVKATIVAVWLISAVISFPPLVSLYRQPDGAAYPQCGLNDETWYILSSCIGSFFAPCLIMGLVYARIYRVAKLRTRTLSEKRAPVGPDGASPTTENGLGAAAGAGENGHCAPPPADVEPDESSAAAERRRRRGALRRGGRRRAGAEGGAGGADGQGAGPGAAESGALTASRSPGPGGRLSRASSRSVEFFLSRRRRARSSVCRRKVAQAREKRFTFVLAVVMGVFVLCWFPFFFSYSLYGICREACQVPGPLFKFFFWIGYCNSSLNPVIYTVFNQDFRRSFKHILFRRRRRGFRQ

[3] = target: Sodium-dependent serotonin transporter (Rattus norvegicus) (UniProt P31652); test: In vivo effective dose required to inhibit p-chloroamphetamine induced excitation in rats upon subcutaneous administration; assay type: functional, organism-based
Summary of the method: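 Overnight-starved male Wistar rats (200–250 g) given test compound or solvent sc 1 h before p-chloroamphetamine (5 mg/10 mL/kg, sc). Excitation scored over a 15-min interval starting 45 min after pCA. A score <2 was the all-or-nothing criterion for inhibition (1.0% false positives, n>200). ED50 in mg/kg.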

[4] = target: Adrenergic receptor alpha-2 (Rattus norvegicus) (UniProt P22086+P19328+P22909); test: In vivo effective dose required to inhibit xylazine-induced loss of righting in rats upon subcutaneous administration; assay type: functional, organism-based
[5] = target: T3, Alpha-2A adrenergic receptor (Homo sapiens, UniProt P08913); test: In vitro binding affinity towards human alpha-2A adrenergic receptor using [3H]rauwolscine
T3 sequence (P08913 whole entry): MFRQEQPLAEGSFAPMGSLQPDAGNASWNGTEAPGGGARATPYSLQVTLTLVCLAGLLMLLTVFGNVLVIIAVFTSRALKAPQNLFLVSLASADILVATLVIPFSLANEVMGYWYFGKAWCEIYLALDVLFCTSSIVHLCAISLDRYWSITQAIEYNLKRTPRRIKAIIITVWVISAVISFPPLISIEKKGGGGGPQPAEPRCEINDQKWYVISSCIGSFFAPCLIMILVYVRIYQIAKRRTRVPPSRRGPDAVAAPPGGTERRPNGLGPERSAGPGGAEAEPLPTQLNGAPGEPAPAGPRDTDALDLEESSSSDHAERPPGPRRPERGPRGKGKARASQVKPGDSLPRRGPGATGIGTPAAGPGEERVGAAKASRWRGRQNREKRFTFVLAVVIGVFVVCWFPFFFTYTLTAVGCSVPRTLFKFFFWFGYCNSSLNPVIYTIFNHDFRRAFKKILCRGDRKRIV

Sequence of Sodium-dependent serotonin transporter (Rattus norvegicus) (P31652 whole entry): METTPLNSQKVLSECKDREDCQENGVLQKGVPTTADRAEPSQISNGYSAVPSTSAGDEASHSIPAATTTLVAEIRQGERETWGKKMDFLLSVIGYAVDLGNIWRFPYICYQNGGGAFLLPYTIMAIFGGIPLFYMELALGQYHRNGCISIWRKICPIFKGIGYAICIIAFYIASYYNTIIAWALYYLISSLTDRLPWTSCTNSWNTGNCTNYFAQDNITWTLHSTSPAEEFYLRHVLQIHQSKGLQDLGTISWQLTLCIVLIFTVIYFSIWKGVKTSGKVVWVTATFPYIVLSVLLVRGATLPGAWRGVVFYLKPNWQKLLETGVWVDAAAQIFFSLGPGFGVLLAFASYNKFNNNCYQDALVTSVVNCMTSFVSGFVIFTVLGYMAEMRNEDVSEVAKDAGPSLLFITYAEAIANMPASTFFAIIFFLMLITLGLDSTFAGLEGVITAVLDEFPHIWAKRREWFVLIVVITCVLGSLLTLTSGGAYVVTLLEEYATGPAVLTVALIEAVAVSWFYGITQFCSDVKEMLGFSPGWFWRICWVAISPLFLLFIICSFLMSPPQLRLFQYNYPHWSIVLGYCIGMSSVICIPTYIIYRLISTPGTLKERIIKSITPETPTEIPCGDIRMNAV

COc1cc2c(cc1OC)C1=NOC(CN3CCN(Cc4ccc5ccccc5c4)CC3)C1CO2 (centres undefined)
Ki [1]: 49 nM
Ki [2]: 3.1 nM
ED50 [3]: 0.79 mg/kg
ED50 [4]: 5 mg/kg

COc1cc2c(cc1OC)C1=NO[C@@H](CN3CCN(Cc4ccc5ccccc5c4)CC3)[C@@H]1CO2 (stereo in doubt; (+)15h) [listing 1 of 2 here]
Ki [1]: 14 nM
Ki [2]: 0.8 nM

COc1cc2c(cc1OC)C1=NO[C@@H](CN3CCN(C/C(C)=C/c4ccccc4)CC3)[C@@H]1CO2 (stereo in doubt; (-)15f) [listing 1 of 2 here]
Ki [1]: 15 nM
Ki [2]: 1.4 nM

COc1cc2c(cc1OC)C1=NO[C@@H](CN3CCN(Cc4ccc5ccccc5c4)CC3)[C@@H]1CO2 (stereo in doubt; (+)15h) [listing 2 of 2 here]
ED50 [3]: 0.08 mg/kg
ED50 [4]: 6.1 mg/kg

COc1cc2c(cc1OC)C1=NOC(CN3CCN(CCCc4ccccc4)CC3)C1CO2 (centres undefined)
Ki [1]: 42 nM
Ki [5]: 26 nM
Ki [2]: 1.9 nM
ED50 [3]: 5 mg/kg
ED50 [4]: 2.5 mg/kg

COc1cc2c(cc1OC)C1=NO[C@@H](CN3CCN(C/C=C(\C)c4ccccc4)CC3)[C@@H]1CO2 (stereo in doubt; (-)15g) [listing 1 of 2 here]
Ki [1]: 405 nM
Ki [2]: 10 nM

COc1cc2c(cc1OC)C1=NO[C@@H](CN3CCN(C/C(C)=C/c4ccccc4)CC3)[C@@H]1CO2 (stereo in doubt; (+)15f) [listing 1 of 2 here]
ED50 [4]: 3.1 mg/kg

COc1cc2c(cc1OC)C1=NOC(CN3CCN(Cc4csc5ccccc45)CC3)C1CO2 (centres undefined)
Ki [1]: 370 nM
Ki [5]: 66 nM
Ki [2]: 13 nM

COc1cc2c(cc1OC)C1=NO[C@@H](CN3CCN(C/C=C/c4ccccc4)CC3)[C@@H]1CO2 (stereo in doubt; (-)5) [listing 1 of 2 here]
Ki [1]: 42 nM

COc1cc2c(cc1OC)C1=NOC(CN3CCN(C/C=C(\C)c4ccccc4)CC3)C1CO2 (centres undefined)
Ki [1]: 31 nM
Ki [2]: 0.6 nM
ED50 [3]: 0.2 mg/kg
ED50 [4]: 2.5 mg/kg

COc1cc2c(cc1OC)C1=NOC(CN3CCN(CCc4ccccc4)CC3)C1CO2 (centres undefined)
Ki [1]: > 1000 nM
Ki [5]: 234 nM
Ki [2]: 89 nM
ED50 [3]: 10 mg/kg
ED50 [4]: > 10 mg/kg

COc1ccc2c(c1)C1=NOC(CN3CCN(C/C=C/c4ccccc4)CC3)C1CO2 (centres undefined)
Ki [1]: 12 nM
Ki [5]: 0.8 nM
Ki [2]: 2.3 nM
ED50 [3]: 5 mg/kg
ED50 [4]: 2.5 mg/kg

COc1cc2c(cc1OC)C1=NOC(CN3CCN(Cc4ccccc4)CC3)C1CO2 (centres undefined)
Ki [1]: 995 nM
Ki [5]: 186 nM
Ki [2]: 89 nM
ED50 [3]: 8 mg/kg
ED50 [4]: > 10 mg/kg

COc1cc2c(cc1OC)C1=NO[C@@H](CN3CCN(C/C=C(\C)c4ccccc4)CC3)[C@@H]1CO2 (stereo in doubt; (+)15g) [listing 1 of 2 here]
ED50 [3]: 0.5 mg/kg
ED50 [4]: 0.32 mg/kg

COc1cc2c(cc1OC)C1=NO[C@@H](CN3CCN(C/C=C(\C)c4ccccc4)CC3)[C@@H]1CO2 (stereo in doubt; (+)15g) [listing 2 of 2 here]
Ki [1]: 14 nM
Ki [2]: 0.2 nM

COc1cc2c(cc1OC)C1=NO[C@@H](CN3CCN(C/C=C\c4ccccc4)CC3)[C@@H]1CO2
ED50 [3]: 10 mg/kg

COc1ccc2c(c1)OCC1C2=NOC1CN1CCN(C/C=C/c2ccccc2)CC1 (centres undefined)
Ki [1]: 16 nM
Ki [2]: 1.9 nM
ED50 [3]: 1.4 mg/kg
ED50 [4]: 2 mg/kg

COc1cc2c(cc1OC)C1=NO[C@@H](CN3CCN(C/C=C/c4ccccc4)CC3)[C@@H]1CO2 (stereo in doubt; (+)5) [listing 1 of 2 here]
Ki [1]: 14 nM

COc1cc2c(cc1OC)C1=NO[C@@H](CN3CCN(C/C=C/c4ccccc4)CC3)[C@@H]1CO2 (stereo in doubt; (+)5) [listing 2 of 2 here]
ED50 [3]: 0.51 mg/kg
ED50 [4]: 2.5 mg/kg

Fc1ccc2c(c1)CC(CC1CN=CN1)C2 (centres undefined)
Ki [1]: 23 nM
Ki [2]: 19 nM
ED50 [3]: 2 mg/kg
ED50 [4]: 2.7 mg/kg

COc1cc2c(cc1OC)C1=NOC(CN3CCN(C/C(C)=C/c4ccccc4)CC3)C1CO2 (centres undefined)
Ki [1]: 7.5 nM
Ki [2]: 0.2 nM
ED50 [4]: 1 mg/kg

COc1cc2c(cc1OC)C1=NO[C@@H](CN3CCN(C/C=C(\C)c4ccccc4)CC3)[C@@H]1CO2 (stereo in doubt; (-)15g) [listing 2 of 2 here]
ED50 [3]: > 10 mg/kg
ED50 [4]: > 10 mg/kg

COc1cc2c(cc1OC)C1=NO[C@@H](CN3CCN(C/C=C/c4ccccc4)CC3)[C@@H]1CO2 (stereo in doubt; (-)5) [listing 2 of 2 here]
ED50 [3]: 2.5 mg/kg
ED50 [4]: 5 mg/kg

COc1cc2c(cc1OC)C1=NOC(CN3CCN(C/C=C/c4ccccc4)CC3)C1CO2 (centres undefined)
Ki [1]: 42 nM
ED50 [3]: 0.76 mg/kg
ED50 [4]: 2.5 mg/kg

COc1cc2c(cc1OC)C1=NO[C@@H](CN3CCN(C/C(C)=C/c4ccccc4)CC3)[C@@H]1CO2 (stereo in doubt; (-)15f) [listing 2 of 2 here]
ED50 [4]: > 10 mg/kg

COc1cc2c(cc1OC)C1=NO[C@@H](CN3CCN(C/C(C)=C/c4ccccc4)CC3)[C@@H]1CO2 (stereo in doubt; (+)15f) [listing 2 of 2 here]
Ki [1]: 3 nM
Ki [2]: 0.1 nM

C(=C\c1ccccc1)/CN1CCN(CC2ON=C3c4ccccc4OCC32)CC1 (centres undefined)
Ki [1]: 2 nM
Ki [2]: 1.7 nM
ED50 [3]: 5 mg/kg
ED50 [4]: 2 mg/kg

COc1cc2c(cc1OC)C1=NOC(CN3CCN(CCC(=O)c4ccccc4)CC3)C1CO2 (centres undefined)
Ki [5]: 12 nM
Ki [2]: 5.3 nM

COc1cc2c(cc1OC)C1=NO[C@@H](CN3CCN(Cc4ccc5ccccc5c4)CC3)[C@@H]1CO2 (stereo in doubt; (-)15h) [listing 1 of 2 here]
Ki [1]: 95 nM
Ki [2]: 9.5 nM

COc1cc2c(cc1OC)C1=NOC(CN3CCN(Cc4cnc5ccccc5c4)CC3)C1CO2 (centres undefined)
Ki [1]: > 1000 nM
Ki [5]: 34 nM
Ki [2]: 30 nM
ED50 [3]: 5 mg/kg
ED50 [4]: 5 mg/kg

COc1cc2c(cc1OC)C1=NOC(CN3CCN(Cc4cccc5ccccc45)CC3)C1CO2 (centres undefined)
Ki [1]: > 1000 nM
Ki [5]: 234 nM
Ki [2]: 89 nM
ED50 [3]: 3.2 mg/kg
ED50 [4]: > 10 mg/kg

COc1cc2c(cc1OC)C1=NO[C@@H](CN3CCN(Cc4ccc5ccccc5c4)CC3)[C@@H]1CO2 (stereo in doubt; (-)15h) [listing 2 of 2 here]
ED50 [3]: 1.5 mg/kg
ED50 [4]: 10 mg/kg

COc1cccc2c1CCC[C@H]2CN(C)CCc1ccc2ccoc2c1
Ki [1]: 11 nM
Ki [2]: 2.1 nM
ED50 [3]: 10 mg/kg
ED50 [4]: > 10 mg/kg

COc1cc2c(cc1OC)C1=NOC(CN3CCN(Cc4cc5ccccc5s4)CC3)C1CO2 (centres undefined)
Ki [1]: > 1000 nM
Ki [5]: 98 nM
Ki [2]: 89 nM
ED50 [3]: 2.5 mg/kg
ED50 [4]: > 10 mg/kg

COc1cc2c(cc1OC)C1=NOC(CN3CCN(CC4=Cc5ccccc5C4)CC3)C1CO2 (centres undefined)
Ki [1]: 315 nM
Ki [5]: 22 nM
Ki [2]: 4.7 nM
ED50 [3]: 0.32 mg/kg
ED50 [4]: 10 mg/kg

COc1cc2c(cc1OC)C1=NOC(CN3CCN(Cc4ccc5ncccc5c4)CC3)C1CO2 (centres undefined)
Ki [1]: 721 nM
Ki [5]: 117 nM
Ki [2]: 36 nM
ED50 [3]: 0.63 mg/kg
ED50 [4]: 5 mg/kg
